Screening data (PubChem BioAssay)
Only some compounds are listed: those with a hit (about 2.4% of all), similar ones and a draw of the others.
NPY-Y2 PAM-ag = potentiators or agonists of human neuropeptide Y receptor Y2 | cells expressing NPY-Y2, potentiator/agonist read-out | activation, % at 3.6 µM | 220,000 tested, 0.45% active | AID 1359 | P49146; in the data active = activation above about 27%;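 note: cells stimulated with NPY near EC25 plus isoproterenol at EC100; 0% = vehicle plus submaximal agonist and 100% = vehicle plus saturating agonist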
Target sequence (P49146 whole entry, looked up): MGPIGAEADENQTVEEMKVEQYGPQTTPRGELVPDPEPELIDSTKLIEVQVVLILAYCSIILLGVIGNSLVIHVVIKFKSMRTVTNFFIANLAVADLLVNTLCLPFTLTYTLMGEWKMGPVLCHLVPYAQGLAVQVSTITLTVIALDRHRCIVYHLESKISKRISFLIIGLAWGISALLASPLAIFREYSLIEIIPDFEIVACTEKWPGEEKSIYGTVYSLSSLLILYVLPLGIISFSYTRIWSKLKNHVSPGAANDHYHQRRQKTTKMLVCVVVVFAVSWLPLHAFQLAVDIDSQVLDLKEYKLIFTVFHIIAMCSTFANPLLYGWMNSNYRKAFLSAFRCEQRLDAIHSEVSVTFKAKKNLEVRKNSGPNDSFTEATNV
S1P4 agonist = agonists of human S1P4 receptor; O95977; S1P4-expressing cell line, agonist reporter assay; activation, % at 4.98 µM; 220,000 tested, 0.35% active; in the data active = activation above about 11%;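 note: 0% = DMSO vehicle and 100% = reference agonist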
NPY Y2 blocker = blocks the human neuropeptide Y Y2 receptor; AID 793; NPY-Y2 expressing cells, antagonist mode; 140,000 tested, 0.99% active; inhibition, % at 2.7 µM; P49146; in the data active = inhibition above about 17%;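 note: 0% = vehicle with agonist challenge and 100% = reference antagonist with challenge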
NPY-Y1 antag = blocks the human neuropeptide Y Y1 receptor; P25929; 200,000 tested, 1% active; inhibition, % at 3.6 µM; HEK293-CNG Y1 cells, membrane potential fluorescence; NPY at EC95, then isoproterenol;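 active = inhibition above the campaign mean inhibition of all tested compounds plus 3 SD, cut at about 20% in these data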;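 note: 0% = DMSO wells given NPY plus isoproterenol and 100% = isoproterenol alone without NPY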
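Assay system: HEK293 cells with Y1 receptor plus CNG channel | Probe or stimulus: NPY (25 nM), isoproterenol (1 µM), Ro 20-1724 (25 µM) | Timing: Compound incubation 1 h at room temperature, readout 45 min post-stimulation | Measured by: Membrane-potential fluorescent dye readout | Benchmarks: High control isoproterenol alone, low control NPY with isoproterenol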
NPY1 pot ag = potentiators or agonists of human neuropeptide Y receptor Y1 | AID 1304 | 220,000 tested, 0.37% active | P25929 | NPY-Y1 expressing cells, potentiator/agonist activation | activation, % at 3.6 µM; in the data active = activation above about 33%, passing the limit was not always enough;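 note: cells stimulated with NPY at EC10 then isoproterenol at EC100; 0% = low agonist plus stimulus and 100% = saturating agonist plus stimulus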
S1P4 antagonist = blocks the human S1P4 receptor. 220,000 tested, 0.26% active. S1P4-expressing cells, antagonist mode, reporter read-out. AID 1510. O95977. inhibition, % at 4.98 µM; in the data active = inhibition above about 29%;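 note: 0% = wells stimulated with agonist and 100% = vehicle wells without agonist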
S1P4 agonist cf = confirmation of human S1P4 receptor agonists; shares compounds with S1P4 agonist; S1P4 agonist cell-based reporter assay; activation, % at 4.98 µM; 740 tested, 7% active; AID 1523; in the data active = activation above about 12%;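 note: 0% = vehicle and 100% = full reference agonist response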
S1P1 agonist = activates human S1P1, counter-screen for S1P4 agonists. shares compounds with S1P4 agonist. S1P1 agonist cell-based assay, activation. activation, % at 4.98 µM. 740 tested, 4% active; in the data active = activation above about 21%;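 note: 0% = vehicle wells and 100% = reference agonist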
Target sequence (P21453 whole entry, looked up): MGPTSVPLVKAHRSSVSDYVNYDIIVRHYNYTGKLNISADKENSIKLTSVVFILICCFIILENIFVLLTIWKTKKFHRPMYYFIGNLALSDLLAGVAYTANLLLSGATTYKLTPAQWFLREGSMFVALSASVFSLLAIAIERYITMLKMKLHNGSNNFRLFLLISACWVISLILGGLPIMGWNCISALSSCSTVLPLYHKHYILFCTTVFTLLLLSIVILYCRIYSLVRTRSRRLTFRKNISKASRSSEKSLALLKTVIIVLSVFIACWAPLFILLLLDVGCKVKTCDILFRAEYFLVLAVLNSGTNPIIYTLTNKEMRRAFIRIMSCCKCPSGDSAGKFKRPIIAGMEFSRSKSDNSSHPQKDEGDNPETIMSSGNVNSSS
* marks the source's active call; other numbers are inactive results; x = no result given.

SMILES | NPY-Y2 PAM-ag | S1P4 agonist | NPY Y2 blocker | NPY-Y1 antag | NPY1 pot ag | S1P4 antagonist | S1P4 agonist cf | S1P1 agonist
Cc1ccccc1CC1(CO)CCCN(C(=O)c2cc(Cl)ccc2F)C1 (centres undefined) | -1.5 | 26.4* | x | 4.0 | 1.8 | 3.7 | -2.4 | 3.4
Cc1cc(OCC(=O)N2CCCCCC2)ccc1[N+](=O)[O-] | 4.5 | 0.5 | 2.9 | 4.2 | -13.3 | -22.5 | x | x
COc1ccc(CN2CCC(N3CCC(C(=O)N4CCOCC4)CC3)CC2)c(F)c1 | -13.5 | 11.5* | x | -1.9 | -21.9 | -3.6 | -1.2 | -2.0
CS(=O)(=O)N(CCc1ccccc1)CC(=O)N1CCCC1 | -18.4 | 21.1* | x | x | 22.0 | 1.6 | -1.7 | -3.8
Cn1c(SCC(=O)c2ccc3c(c2)OCO3)nnc1C1COc2ccccc2O1 (centres undefined) | -4.7 | 11.3* | -0.9 | 4.1 | -14.0 | 5.2 | 61.5* | -0.9
O=[N+]([O-])c1ccccc1N/N=C/c1cccc(O)c1O | 0.4 | 12.7* | x | x | 32.9 | -10.4 | -2.6 | 1.7
CS(=O)(=O)c1nc(-c2ccc(Br)cc2)cc(-c2ccccc2)c1C#N | 6.9 | -0.5 | 5.2 | 2.0 | 13.6 | 5.2 | x | x
CCC(CC)c1nnc(NC(=O)[C@@H](NC(=O)c2cccc(C)c2)C(C)C)s1 | 8.4 | 0.1 | 3.2 | 3.3 | 20.6 | -4.4 | x | x
COc1ccc(-c2nnn(CC(=O)N(CCCN3CCOCC3)C(C(=O)NC3CCCC3)c3ccco3)n2)cc1 (centres undefined) | 1.4 | 14.5* | x | 9.7 | -2.4 | -22.8 | -2.5 | -9.2
COc1ccc(SCC(=O)Nc2ccccc2Cl)cc1 | -12.8 | 113.7* | x | 8.9 | -10.7 | -3.9 | -1.2 | -5.4
CCOC(=O)c1sc(Nc2nc(OC)cc(OC)n2)nc1C | -22.3 | 64.2* | x | 11.6 | -7.6 | 5.9 | -2.2 | -1.4
O=C(Nc1ccn(Cc2ccccc2)n1)c1cccc(Cn2cc([N+](=O)[O-])cn2)c1 | 12.9 | 12.8* | -1.5 | -2.8 | 13.2 | 0.5 | -1.2 | 1.3
CCN=c1scc(C)n1/N=C/c1ccsc1 | 1.9 | 165.2* | 3.2 | -2.5 | -13.3 | -5.2 | -1.1 | 8.7
Cn1c(O)c(C=Nc2ccc(N3CCOCC3)cc2)c(=O)n(C)c1=S | -2.8 | 30.0* | x | -1.8 | 1.7 | 11.8 | -2.0 | -1.0
Cc1cc(C)nc(NCC(O)COc2ccccc2C)n1 (centres undefined) | 5.5 | 2.6 | 0.5 | -6.8 | 6.6 | -11.1 | x | x
COCCSc1nc(N)c(NC(=O)c2ccc(OC)cc2)c(=O)[nH]1 | -6.2 | 11.9* | x | 0.2 | -15.8 | -7.0 | -2.4 | -4.0
[N-]=[N+]=CC(=O)C(c1ccccc1)(c1ccccc1)c1ccccc1 | -11.5 | 0.3 | x | x | -1.6 | 0.9 | x | x
CCOc1ccc(-n2c(-c3ccccc3)c[n+]3c2CCC3)cc1 | -2.7 | -0.1 | x | -2.1 | -5.7 | -18.6 | x | x
Cc1ccc(CNC(=O)C2CC(c3ccc([N+](=O)[O-])cc3)=NO2)cc1 (centres undefined) | -11.7 | 25.4* | 7.6 | 6.2 | -7.3 | -7.3 | -0.9 | -6.5
NC(=S)NNC(=O)c1cc(C(F)(F)F)cc(C(F)(F)F)c1 | -28.5 | 77.3* | x | x | -18.4 | -16.1 | -1.1 | 0.5
CSc1cccc(CN2CCCC(CO)(Cc3cccc(Cl)c3)C2)c1 (centres undefined) | -6.5 | -1.6 | x | 19.2 | -1.2 | -6.6 | x | x
CS(=O)(=O)Nc1ccc(C(=O)N2CCN(c3ccccc3)CC2)cc1 | -1.2 | 55.8* | 0.1 | -0.8 | 13.7 | -5.0 | -2.4 | -4.0
Cc1cc(Nc2cc(F)ccc2C)n2nc(C)nc2n1 | 1.4 | 14.1* | -2.4 | 0.4 | 11.4 | 0.4 | -2.0 | -7.8
S=c1[nH]nc(-c2cc(-c3ccsc3)n[nH]2)n1-c1cccc2ccccc12 | -0.1 | -1.1 | x | 10.1 | 8.2 | -14.6 | x | x
CC(C)(C)c1nnc(SCC(=O)c2ccccc2)n(N)c1=O | 4.3 | 0.7 | -0.4 | 2.9 | -8.7 | -12.5 | x | x
SMILES | NPY-Y2 PAM-ag | S1P4 agonist | NPY Y2 blocker | NPY-Y1 antag | NPY1 pot ag | S1P4 antagonist | S1P4 agonist cf | S1P1 agonist
COc1ccc(/C=N/NC(=O)c2cc(C(C)(C)C)[nH]n2)cc1COc1ccc(F)cc1F | -3.4 | 0.5 | x | 1.7 | -15.2 | -16.5 | x | x
O=C(O)C1C(c2ccccc2)C(C(=O)OCc2ccco2)C1c1ccccc1 (centres undefined) | 7.4 | -1.2 | 0.4 | 7.4 | -2.9 | -22.9 | x | x
Cc1ccc(NC(=O)COC(=O)[C@H](C)N2C(=O)C3CC=CCC3C2=O)cc1S(=O)(=O)N(C)C (some centres undefined) | 6.6 | 15.6* | x | -2.4 | -2.6 | -16.6 | -1.1 | -4.9
CCC(=O)N(CCc1ccc(OC)c(OC)c1)Cc1cc2ccc(C)cc2n2nnnc12 | 10.9 | 1.4 | x | 0.1 | -8.3 | 2.6 | x | x
CCn1cc(CN(C)S(=O)(=O)c2cccc([N+](=O)[O-])c2)cn1 | 7.8 | 0.9 | x | 1.6 | -6.1 | 0.2 | x | x
COc1cccc(-c2nc(=S)c3c(n2Cc2ccco2)CCCC3)c1 | -7.9 | 8.3 | 6.5 | -0.4 | -11.5 | 3.3 | x | x
Cc1cccc(NC(=S)N2CCN(S(=O)(=O)c3cccc(F)c3)CC2)c1 | 3.5 | 19.9* | x | -2.4 | 10.9 | 4.0 | -1.9 | 8.4
Cc1nn(C(C)(C)C)c(OC(=O)c2ccco2)c1Sc1ccccc1 | 11.6 | -0.2 | 6.3 | 3.1 | -0.2 | 5.3 | x | x
CC(=O)Nc1nc(CCN2C(=O)c3ccccc3C2=O)cs1 | -1.6 | 1.5 | x | -5.9 | 13.2 | -6.3 | x | x
O=C(Nc1cccnc1)c1cc(-c2ccccc2)on1 | -18.7 | 1.4 | 5.6 | 4.4 | -15.8 | -19.4 | x | x
Cc1c(Nc2c3ccccc3nc3ccccc23)c(=O)n(-c2ccccc2)n1C | -8.6 | 11.5* | x | x | -7.8 | -2.6 | -1.0 | 1.8
O=C(CN1CCN(CC(=O)Nc2ccccc2Cl)CC1)Nc1ccc2c(c1)OCCO2 | 4.9 | 0.8 | 3.4 | -0.5 | -16.2 | -16.6 | x | x
O=C(CCCCCN1C(=O)c2cccc3cccc(c23)C1=O)NCCO | -4.1 | 2.0 | x | -0.5 | 13.9 | -17.1 | x | x
CCOC(=O)C/C(C)=N/NC(=O)COc1ccccc1C | 4.6 | 88.9* | 3.7 | 11.6 | 4.4 | -16.7 | -1.2 | -1.6
O=c1[nH]c(-c2ccccc2F)nc2c1sc(=S)n2Cc1ccccc1 | 2.5 | -2.1 | 4.2 | 10.2 | 3.5 | -9.8 | x | x
CC(=O)Nc1nc(SCc2ccc(Cl)cc2Cl)n[nH]1 | 13.3 | 11.6* | -0.1 | 16.7 | -3.5 | 9.8 | -2.1 | -0.5
Cc1cc(C)c(C)c(S(=O)(=O)N2CCCCC2C(=O)O)c1C (centres undefined) | 2.1 | 3.0 | x | 1.3 | 17.4 | 3.5 | x | x
FC(F)(F)c1nc(-c2cccnc2)ncc1-c1nnnn1-c1ccccc1 | -6.0 | 2.5 | 4.7 | 1.4 | -23.4 | -13.0 | x | x
Cc1ccccc1CC1(CO)CCCN(C(=O)c2ccccc2Cl)C1 (centres undefined) | -7.9 | 1.2 | x | 4.3 | 0.5 | -10.0 | x | x
CCOc1ccc2nc(NC(=O)CS(=O)(=O)c3ccccc3)sc2c1 | -22.7 | 1.2 | 1.4 | 0.0 | -24.4 | -4.7 | x | x
COc1ccc(-c2cc(C(=O)NNC3=NCCC3)c3c(C)nn(-c4ccccc4)c3n2)cc1 | 2.0 | 0.1 | x | 0.2 | 2.4 | -1.8 | x | x
O=C(CCl)Nc1cccc(Oc2ccccc2)c1 | 4.5 | 9.7 | x | -4.8 | 11.3 | -3.8 | x | x
CCCCN(C(=S)NC(=O)c1cc(OC)c(OC)c(OC)c1)c1c(N)n(Cc2ccccc2)c(=O)[nH]c1=O | 5.4 | 0.9 | 0.2 | 9.7 | 17.1 | -24.6 | x | x
